T cruzi repl: inhibitors of intracellular T. cruzi growth, primary screen, luminescence, NIH3T3 host cells. T. cruzi beta-gal in NIH3T3, 90 h. inhibition, % (no concentration beside the values). 1.4% of 300,000 active;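 active = mean inhibition across valid replicates above about 55%, limit read from the data; inconclusive = mean below that limit but half or more replicates reach it; inactive = mean below it, under half of replicates reach it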;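 note: signal also drops with host cell toxicity which is not excluded here; higher percent means less beta-gal luminescence so fewer parasites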
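System: NIH/3T3 fibroblasts plus reporter T. cruzi. Medium: DMEM plus 2% FBS. Probe or stimulus: 5000 reporter trypomastigotes per well. Compound: single 50 nL compound addition per well in DMSO. Incubation: co-culture of at least 90 h after 3 h attachment. Detection: GalScreen β-gal luminescence, detergent lysis, 60 min. Evaluation: parasite load inhibition, %.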
CSC inhib: cancer stem cell viability inhibitors, primary screen, luminescence; cancer stem cell-like cells viability; inhibition, % at 7.5 µM; 1.1% of 300,000 active; in the data active = inhibition above about 75%; inconclusive = no clear call, values can overlap the other calls; tested in HMLE shEcad cells
Calb FLC: C. albicans growth inhibition with fluconazole, primary screen, CaCi-2 strain, Alamar Blue fluorescence. C. albicans CaCi-2 + fluconazole, 48 h. growth inhibition, % (test concentration not listed). 0.57% of 300,000 active. AID 1979, 2009;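 active = growth inhibition above about 58% in most replicates, limit read from the data, passing the limit was not always enough; inconclusive = exactly half the replicates above a set limit; inactive = most replicates below a set limit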;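 note: all wells also contain fluconazole at 8 µg/ml as a sub-toxic cotreatment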
PolyA inhibitor: polyadenylation inhibitors in yeast reporter cells, primary screen, luminescence, S. cerevisiae; S. cerevisiae SKY197-pL101 polyadenylation reporter, beta-gal luminescence; efflux-impaired pdr1/pdr3 knockout yeast; score 100 = 6 SD above DMSO; AID 1875, 2009; 0.02% of 300,000 active; activity score, % at 12 µM;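 active = lowest replicate activity score at least 50, where 100 means six control SD above control mean; inconclusive = lowest score under 50 but half or more replicates reach 50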;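 note: yeast exposed to compound for 9 h at 30 °C; higher score means more reporter readthrough which indicates perturbed polyadenylation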
Beta apoptosis: inhibitors of cytokine-induced beta cell apoptosis, primary screen, luminescence | INS-1E cytokine-induced death, ATP luminescence, 48 h; percent of positive-control rescue, neutral wells zero | protection from apoptosis, % (no concentration beside the values) | 0.8% of 300,000 active;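 active = Every replicate reaches about 75%, or at least half do and their mean reaches it too, limit read from the data; inconclusive = At least half of replicates reach the limit but their mean does not; inactive = Under half of replicates reach the limit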;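 note: higher means more ATP so stronger rescue from cytokine killing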
HIF activator: HIF pathway transcriptional activators, primary screen, cell-based, U2OS HRE-luciferase, luminescence | U2OS HRE-luciferase reporter; normalized: DMSO 0%, desferrioxamine 100% | activation, % at 7.5 µM (by protocol) | 0.32% of 300,000 active;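 active = mean activation of at least 10% of the iron chelator positive control signal, with at least half of replicates also reaching 10%; inconclusive = mean and replicate majority disagree about reaching 10%; inactive = mean and most replicates under 10%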
Numbers stand for hits. Compounds with a hit are over-represented: about 3.1% of the library has one in this group of screens.

Screening CCOP(=O)(C#CC(C)(C)C)C1(O)CCCCC1 (stereo not given) returned T cruzi repl inactive, CSC inhib inactive, Calb FLC inactive, PolyA inhibitor inactive, Beta apoptosis inactive and HIF activator 98.
COCCn1c(O)c(/C=N/NC(=O)CSC(=S)N2CCCC2)c(=O)[nH]c1=S was read as Beta apoptosis inactive.
Screening COc1ccc(-c2cc(-c3ccccc3)[n+](C)c(-c3ccccc3)c2)cc1 returned T cruzi repl 55, CSC inhib inactive, Calb FLC 103, PolyA inhibitor inactive, Beta apoptosis 109 and HIF activator inactive.
For CC12CC[C@H]3[C@@H](CCC4(O)C[C@H](O)CCC34/C=N/NC(=O)Cc3ccccc3)C1(O)CCC2C1=CC(=O)OC1 (stereo not given in full) the results were T cruzi repl inactive, CSC inhib inactive, Calb FLC inactive, PolyA inhibitor inactive, Beta apoptosis inactive and HIF activator inactive.
COc1ccc(/C=C/C2=CCN(C)CC2)cc1 was read as T cruzi repl inactive, CSC inhib inactive, Calb FLC inactive, PolyA inhibitor inactive, Beta apoptosis inactive and HIF activator inactive.
Screening CCC(=NCc1cc(OC)cc(OC)c1)c1c(O)[nH]c(=O)[nH]c1=O returned T cruzi repl inactive, CSC inhib inactive, Calb FLC inactive, PolyA inhibitor inactive, Beta apoptosis inactive and HIF activator 66.
Screening CN1CC=C(/C=C/c2ccc(-c3ccccc3)cc2)CC1 returned T cruzi repl 70, CSC inhib inactive, Calb FLC inactive, PolyA inhibitor inactive, Beta apoptosis inactive and HIF activator inactive.
COc1ccccc1CCNC1CCC(C(C)(C)C)CC1 (stereo not given) was read as T cruzi repl 59, CSC inhib inactive, Calb FLC inactive, PolyA inhibitor inactive, Beta apoptosis inactive and HIF activator inactive.
Screening Cc1ccc(C2=NC(C)(C)N3C2C3c2ccc([N+](=O)[O-])cc2)cc1 (stereo not given) returned T cruzi repl inactive, CSC inhib inactive, Calb FLC inactive, PolyA inhibitor inactive, Beta apoptosis inactive and HIF activator inactive.
For Clc1ccc(CSC(Cn2ccnc2)c2ccc(Cl)cc2Cl)cc1 (stereo not given) the results were T cruzi repl inactive, CSC inhib inactive, PolyA inhibitor inactive, Beta apoptosis inactive and HIF activator inactive.
COc1ccc(/C=C/C(=O)c2c(O)n(CCC3=CCCCC3)c(=O)[nH]c2=O)cc1 was read as T cruzi repl inactive, CSC inhib 120, Calb FLC inactive, PolyA inhibitor inactive, Beta apoptosis inactive and HIF activator inactive.
`CC(C)OCCCNC(=O)c1c(N)n(Cc2cccs2)c2nc3ccccc3nc12` gave T cruzi repl inactive, CSC inhib 118, Calb FLC inactive, PolyA inhibitor inactive, Beta apoptosis inactive and HIF activator inactive.
CC(=NCCCn1ccnc1)c1c(O)n(C2CCCCC2)c(=O)[nH]c1=O was read as T cruzi repl inactive, CSC inhib inactive, Calb FLC inactive, PolyA inhibitor inactive, Beta apoptosis inactive and HIF activator inactive.
Screening C[C@]12CCC3[C@@H](CCC4=CC(=O)CC[C@@]43C=O)C1CCC2=O (stereo not given in full) returned T cruzi repl inactive, CSC inhib inactive, Calb FLC inactive, PolyA inhibitor inactive, Beta apoptosis inactive and HIF activator inactive.
`C[C@]12CC[C@H](O)C[C@H]1CC[C@@H]1[C@@H]2CC[C@]2(C)[C@@H](C3=CC(=O)OC3)CC[C@]12O` gave CSC inhib 95 and Beta apoptosis inactive.
For CC(Cc1ccccc1)/[N+]([O-])=C\c1ccc(C(F)(F)F)cc1 (stereo not given) the results were T cruzi repl inactive, CSC inhib inactive, Calb FLC inactive, PolyA inhibitor inactive, Beta apoptosis inactive and HIF activator inactive.
`O=[N+]([O-])c1ccc(C2[C@H]3C(c4ccccc4)=NC4(CCCC4)N23)cc1` (stereo not given in full) gave T cruzi repl inactive, CSC inhib inactive, Calb FLC 99, PolyA inhibitor inactive, Beta apoptosis inactive and HIF activator inactive.
C=CCn1c(O)c(C(CC)=NCc2cc(OC)cc(OC)c2)c(=O)[nH]c1=O was read as T cruzi repl inactive, CSC inhib inactive, PolyA inhibitor inactive, Beta apoptosis inactive and HIF activator inactive.
For CCOC(=O)c1c(-c2ccc(OC)cc2)oc2ccc(OC(=O)N(C)C)cc12 the results were T cruzi repl inactive, CSC inhib 76, Calb FLC inactive, PolyA inhibitor inactive, Beta apoptosis inactive and HIF activator inactive.
Nc1c(C(=O)NCc2ccco2)c2nc3ccccc3nc2n1CCN1CCCCC1 was read as T cruzi repl 69, CSC inhib inactive, Calb FLC inactive, PolyA inhibitor inactive, Beta apoptosis inactive and HIF activator inactive.
CC(C)CCn1c(N)c(C(=O)NCc2cccs2)c2nc3ccccc3nc21 was read as T cruzi repl inconclusive, CSC inhib 77, Calb FLC inactive, PolyA inhibitor inactive, Beta apoptosis inactive and HIF activator inactive.
For C[C@]12CC[C@H](O)C[C@H]1CC[C@@H]1[C@@H]2C[C@@H](O)[C@]2(C)[C@@H](C3=CC(=O)OC3)CC[C@]12O the results were CSC inhib 84 and Beta apoptosis inactive.
Screening Clc1ccc(CO/N=C(\Cn2ccnc2)c2ccc(Cl)cc2Cl)c(Cl)c1 returned T cruzi repl 68, CSC inhib 103, PolyA inhibitor inactive, Beta apoptosis 88 and HIF activator inactive.
For COCCNC(=O)c1c(N)n(CCC(C)C)c2nc3ccccc3nc12 the results were T cruzi repl inactive, CSC inhib inactive, Calb FLC inactive, PolyA inhibitor inactive, Beta apoptosis inactive and HIF activator inactive.
OC[C@@H](O)CCl was read as T cruzi repl inactive, CSC inhib inactive, Calb FLC inactive, PolyA inhibitor inactive, Beta apoptosis inactive and HIF activator inactive.
`Cc1oc2ccc(OC(=O)N(C)C)cc2c1C(=O)OC(C)C` gave T cruzi repl inactive, CSC inhib inactive, Calb FLC 107, PolyA inhibitor inactive, Beta apoptosis inactive and HIF activator inactive.
CC(C)CN1CCN(Cc2ccc(F)cc2Cl)CC1CCO (stereo not given) was read as T cruzi repl inactive, CSC inhib inactive, Calb FLC inactive, PolyA inhibitor inactive, Beta apoptosis inactive and HIF activator inactive.
C=CCN(CC=C)Cc1c[nH]c2ccccc12 was read as T cruzi repl inactive, CSC inhib inactive, Calb FLC inactive, PolyA inhibitor inactive and Beta apoptosis 107.
For CCCNC(=O)N1[C@H]2CC[C@@H]1C(C(=O)OC)=C(c1c(C)noc1C)C2 the results were CSC inhib inactive and Beta apoptosis inactive.

Screening data deposited in PubChem BioAssay by Broad Institute.
